For 12 compounds, selectivity ratio and IC50 results are on record in ChEMBL document CHEMBL1142519, “Synthesis and antiprotozoal activity of cationic 2-phenylbenzofurans” (J Med Chem, 2008).

Series [1] is described as follows: Selectivity index, ratio of IC50 for rat L6 cells to IC50 for chloroquine-resistant Plasmodium falciparum K1. The note with it: read-out: Ratio IC50. It counts as toxicity, cell-based. The gist of the method: (§1)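 Ratio of the L6 rat myoblast cytotoxicity IC50 to the IC50 against the parasite named in the line. Each IC50 is the average of duplicate determinations.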

The nature of series [2]: Selectivity index, ratio of IC50 for rat L6 cells to IC50 for Leishmania donovani MHOM/SD/62/1S-CL2D. It counts as toxicity, cell-based. The note with it: read-out: Ratio IC50. The gist of the method: as §1
The nature of series [3]: Selectivity index, ratio of IC50 for rat L6 cells to IC50 for Trypanosoma brucei rhodesiense STIB 900. Type of series: toxicity, cell-based. Conditions: read-out: Ratio IC50. The gist of the method: as §1
In another series the test system is Plasmodium falciparum. Nature of the series: Antiplasmodial activity against chloroquine-resistant Plasmodium falciparum K1. It counts as functional, organism-based. The method in brief: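 In vitro IC50 against chloroquine-resistant P. falciparum K1, reported as the average of duplicate determinations.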
A further series deals with Leishmania donovani. Nature of the series: Antileishmanial activity against Leishmania donovani MHOM/SD/62/1S-CL2D axenic amastigotes. Type of series: functional, organism-based. The method in brief: (§2)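 IC50 values in µM, each the average of duplicate determinations. Parasites were T. b. rhodesiense STIB900 and axenic amastigotes of L. donovani MHOM/SD/62/1S-CL2D. Cytotoxicity was run on rat L6 myoblast cells.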

In series [4] the test system is Trypanosoma brucei rhodesiense. Nature of the series: Antitrypanosomal activity against Trypanosoma brucei rhodesiense STIB 900 bloodstream trypomastigotes. Type of series: functional, organism-based. The method in brief:
as §2

Another series relates to L6. In words: Cytotoxicity against rat L6 cells. It counts as cell-based. The gist of the method: as §2

Bounds are passed on as bounds.

`c1c[nH]c(-c2ccc(-c3cc4cc(-c5ncc[nH]5)ccc4o3)cc2)n1`: the selectivity ratio in series [1] is 100; in series [2] it was under 0.03; in series [3] it was 5. The IC50 in the series on Plasmodium falciparum is 33 nM; with Leishmania donovani it was over 100000 nM; in series [4], 606 nM; with L6, 3300 nM.

In the case of `CC(C)NC(=N)c1cccc(-c2cc3ccc(C(=N)NC(C)C)cc3o2)c1`, the selectivity ratio in series [1] is over 3390; in series [2], over 8; in series [3] it was over 375. Also, the IC50 was 59 nM in the series on Plasmodium falciparum, 24000 nM with Leishmania donovani, 534 nM in series [4] and over 200000 nM with L6.

For `c1cc(C2=NCCN2)cc(-c2cc3cc(C4=NCCN4)ccc3o2)c1`, the selectivity ratio was found to be 446 in series [1], 1.5 in series [2] and 435 in series [3]. Moreover, the 50% inhibitory concentration (IC50) came out at 76 nM with Plasmodium falciparum, 24000 nM in the series with Leishmania donovani, 78 nM in series [4] and 33900 nM in the series with L6.

As to `COc1ccc(C(=N)NC(C)C)cc1-c1cc2cc(C(=N)NC(C)C)ccc2o1`, the selectivity ratio in series [1] was over 716; in series [2] it was over 7; in series [3] it was over 1160. In addition, the IC50 in the series with Plasmodium falciparum is 250 nM; in the series with Leishmania donovani it was 25000 nM; in series [4], 155 nM; in the series on L6 it was over 179000 nM.

For the compound `c1cc(C2=NCCN2)cc(-c2cc3ccc(C4=NCCN4)cc3o2)c1`, the selectivity ratio was determined as 62 in series [1], 0.1 in series [2] and 38 in series [3]. Also, the IC50 in the series on Plasmodium falciparum was 205 nM; in the series on Leishmania donovani it was over 100000 nM; in series [4] it was 333 nM; in the series on L6 it was 12800 nM.

On to `CC(C)NC(=N)c1ccc(O)c(-c2cc3cc(C(=N)NC(C)C)ccc3o2)c1`, for which the selectivity ratio was over 349 in series [1], over 5 in series [2] and over 179 in series [3]. Besides, the IC50 was 516 nM in the series with Plasmodium falciparum, 40000 nM in the series on Leishmania donovani, 1000 nM in series [4] and over 180000 nM in the series on L6.

With `N=C(N)c1cccc(-c2cc3cc(C(=N)N)ccc3o2)c1`, the values for the selectivity ratio in series [1], in series [2] and in series [3] were 1120, 4 and 883, respectively. For the same compound, the IC50 in the series on Plasmodium falciparum was determined as 19 nM; in the series with Leishmania donovani, 5800 nM; in series [4], 24 nM; in the series on L6 it was 21200 nM.

As for `c1cc(-c2cc3ccc(C4=NCCN4)cc3o2)ccc1C1=NCCN1`, the selectivity ratio in series [1] is 41; in series [2], under 0.1; in series [3], 14. Besides, the IC50 is 109 nM in the series on Plasmodium falciparum, over 50000 nM in the series with Leishmania donovani, 319 nM in series [4] and 4500 nM in the series on L6.

On to `COc1ccc(C(=N)NC(C)C)cc1-c1cc2ccc(C(=N)NC(C)C)cc2o1`, for which the selectivity ratio in series [1] is over 597; in series [2] it was over 3; in series [3], over 188. The IC50 is 293 nM with Plasmodium falciparum, 54000 nM in the series on Leishmania donovani, 929 nM in series [4] and over 175000 nM in the series on L6.

Turning to `c1ccc2[nH]c(-c3ccc(-c4cc5cc(C6=NCCN6)ccc5o4)cc3)nc2c1`, the selectivity ratio in series [1] is 972; in series [2], under 0.6; in series [3] it was 260. Moreover, the half-maximal inhibitory concentration (IC50) was 61 nM in the series on Plasmodium falciparum, over 100000 nM in the series on Leishmania donovani, 228 nM in series [4] and 59300 nM in the series with L6.

Regarding `CC(C)NC(=N)c1ccc(O)c(-c2cc3ccc(C(=N)NC(C)C)cc3o2)c1`, the selectivity ratio was over 294 in series [1] and over 37 in series [3]. In addition, the IC50 with Plasmodium falciparum is 636 nM; in the series on Leishmania donovani it was over 100000 nM; in series [4], 5100 nM; in the series on L6, over 187000 nM.

Consider `C[C@@H]1CC[C@H]2[C@@H](C)C(=O)O[C@@H]3O[C@@]4(C)CC[C@@H]1[C@]32OO4` [ARTEMISININ], for which, in series [1], the selectivity ratio was found to be 75000.

In general, IC50 refers to the midpoint of a concentration-inhibition curve.
